Screens (PubChem BioAssay)
ABHD5-PLIN5 inh: ABHD5-PLIN5 interaction inhibitors, primary screen, cell lysate, split luciferase complementation, luminescence. 360,000 compounds, 0.78% hits. Perilipin-5 (Homo sapiens) + 1-acylglycerol-3-phosphate O-acyltransferase ABHD5 (Homo …. Split G. princeps luciferase complementation, 4 h. inhibition, % at 4 µM;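 active means inhibition above the mean inhibition across every tested compound plus 3 SD, cut at about 22% in these data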;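 further: 0% = DMSO only wells and the 100% control is not disclosed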
MBD2 inh: inhibitors of MBD2 binding to methylated DNA, primary screen, biochemical, TR-FRET, DNA-binding domain, human. 370,000 compounds, 0.31% hits. inhibition, % at 4.4 µM. MBD2 binding to methylated oligonucleotide; in the data active means inhibition above about 13%
Rin1-Abl PPI inh: inhibitors of Rin1-Abl protein binding, primary screen, biochemical, TR-FRET; Tyrosine-protein kinase ABL1 (Homo sapiens) + Ras and Rab interactor 1 (Homo sapiens), …; inhibition, % at 7.35 µM; 360,000 compounds, 0.4% hits; in the data active means inhibition above about 5%, passing the limit was not always enough
Arrestin-AP2 inh: inhibitors of beta-arrestin/AP2 binding, primary screen, biochemical, GPCR trafficking, flow cytometry | beta-arrestin 1 C-terminal peptide binding to AP2 beta2-adaptin appendage (human) | 340,000 compounds, 0.31% hits | FITC-arrestin peptide / GST-AP2 beads; AP2 beta2 appendage carries R879A mutation | AID 504490, 2011 | inhibition, % at 10 µM;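 active means inhibition above a set limit, near 3 SD of compounds lacking own fluorescence, cut at about 54% in these data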;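 further: plate controls were DMSO wells for no effect and 5 µM unlabelled arrestin peptide for full effect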
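system = GST-tagged AP2 beta2-adaptin appendage (R879A) on 4 µm glutathione beads | reagent = FITC-labelled arrestin peptide probe, 50 nM final | schedule = compound with beads 12 min RT, then probe 1 h RT | signal = HyperCyt-sampled flow cytometry, FL1 channel, ex 488/em 535 nm | read-out = percent response from loss of bead-bound FITC fluorescence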
B2AR ag: beta2AR agonists driving receptor internalization, primary screen, cell-based, FAP fluorogen, flow cytometry | AID 504454, 2011 | Am2.2-beta2AR cells | 340,000 compounds, 0.43% hits | response, % (test concentration not listed) | Beta-2 adrenergic receptor (Homo sapiens), P07550;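 active means response above a set limit, near 3 SD of response in nonfluorescent compounds, cut at about 42% in these data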
UHRF1 binding: UHRF1 methylated DNA binding inhibitors, primary screen, counter-screen for MBD2 inhibitor project, biochemical, TR-FRET, human UHRF1, single concentration; AID 687016, 2013; inhibition, % at 4.4 µM; E3 ubiquitin-protein ligase UHRF1 (Homo sapiens), Q96T88; UHRF1 binding to methylated oligo; 370,000 compounds, 0.75% hits; in the data active means inhibition above about 21%;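 further: UHRF1 SRA domain binding a hemimethylated CpG hairpin DNA probe; 0% = median of test compound wells and 100% = reference inhibitor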
Beta2AR ag CP1: beta2AR agonists via receptor internalization, confirmation, cell-based, FAP fluorogen, flow cytometry, single point, cherry pick 1; percent response (surface receptor), % at 10 µM; 1,100 compounds, 25% hits; shares compounds with B2AR ag; Am2.2-beta2AR cells, FAP surface receptor; active compounds read low;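 active means surface receptor percent response at or below 58%, roughly 3 SD from nonfluorescent compounds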
B2AR FAP counter: counter-screen for beta-2AR agonists: fluorescence in Am2.2 cells; shares compounds with B2AR ag; 1,100 tested, under 10 active; calls only at 10 µM; FAP fluorogen flow cytometry, fluorescence counterscreen; active compounds read low;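 active means percent response below a set limit in fluorescence channel 1 and below 50% in channel 8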
Active calls of the source: *; i = inactive; / = not tested or not shown. Compounds with a hit are over-represented: about 2.5% of the library has one in this group of screens.

SMILES	ABHD5-PLIN5 inh	MBD2 inh	Rin1-Abl PPI inh	Arrestin-AP2 inh	B2AR ag	UHRF1 binding	Beta2AR ag CP1	B2AR FAP counter
CCN(CC)c1ccc(-c2nn3c(-c4ccc(C(C)(C)C)cc4)nnc3s2)cc1	/	1	/	/	/	-1	/	/
CC(=O)c1cc(-c2cc(C(=O)O)cc([N+](=O)[O-])c2)c(=O)n2c1CCC2	/	0	/	/	/	6	/	/
COc1cc2c(cc1OC)C(C)=NC1(CCCCC1)C2	2	-1	-2	1	-1	1	/	/
CCN(CC)C(=O)CSc1nc(-c2ccccc2)cc(=O)[nH]1	-1	7	-1	-6	-2	8	120	i
CCNc1nc(NCC)nc(-n2nc(C)cc2C)n1	0	8	2	-5	3	4	113	i
COC(=O)[C@@H](NC(=O)c1cc(COc2cncc(Cl)c2)on1)c1ccccc1	-3	1	-1	-3	2	2	97	i
Cc1ccc2c(c1)C(CS(=O)(=O)NC1CCCC1)NC2 (centres undefined)	/	-4	/	/	/	-5	/	/
CCn1c(SCC(=O)N2CCCC2)nnc1-c1ccc(N)cc1	-3	5	-3	-38	86*	2	6.8*	i
COc1ccc(CCNCC(O)c2ccccc2)cc1 (centres undefined)	-7	-8	3	6	-1	-2	96	i
Cc1ccccc1-c1cccc2c3c([nH]c12)[C@@H]1C[C@H]2[C@@H](CN1CC3)[C@H](C)ON2C	/	5	/	/	/	2	/	/
O=C(Cn1nc(-c2nn(CC(=O)c3ccccc3)c3[n+]2CCCCC3)[n+]2c1CCCCC2)c1ccccc1	4	-4	-2	9	4	3	/	/
COC(=O)C1CN(Cc2ccc(OC)cc2)CCS(=O)(=O)N1Cc1cn(Cc2ccc(OC)cc2)nn1 (centres undefined)	/	-1	/	/	/	-4	/	/
CCn1c(SCC(=O)c2ccc(-c3ccccc3)cc2)nnc1-c1ccccc1OC	/	-5	/	/	/	-3	/	/
CC(C)(C)c1ccc(S(=O)(=O)N2CCCC2C(=O)N2CCN(c3ccccc3)CC2)cc1 (centres undefined)	/	0	/	/	/	4	/	/
Cc1cc(Br)ccc1OCc1nnc(-c2ccccc2)o1	-4	6	3	8	-4	7	118	i
Cc1cc(C)c2cc(CN(CCO)C(=O)NC3CCCCC3)c(=O)[nH]c2c1	4	2	-1	20	-12	0	/	/
Fc1ccc(-c2n[nH]c(=S)n2N=Cc2ccc(-c3ccccc3)cc2)cc1	/	-1	/	/	/	4	/	/
Cc1cc(N2CCN(C)CC2)ccc1NC(=O)c1cccc(S(=O)(=O)N2CCc3ccccc3C2)c1	16	7	-7	3	42*	3	82	i
CC1Cc2ccccc2N1C(=O)c1cccnc1 (centres undefined)	-1	-2	-1	-8	-21	-1	/	/
COc1ccc2c(c1)CN1CN(Cc3ccccc3)S(=O)(=O)CC21 (centres undefined)	/	-4	/	/	/	-5	/	/
CC(=O)Nc1ccc(S(=O)(=O)N(Cc2cccnc2)Cc2cc3ccccc3[nH]c2=O)cc1	7	0	0	-8	74*	4	29*	i
CC(C)(NC(=O)NC(CO)c1ccccc1)c1cccc(C(C)(C)NC(=O)NC(CO)c2ccccc2)c1 (centres undefined)	0	1	3	8	-8	8	110	i
CC(=O)Nc1ccc(/C=N/OCC(=O)Nc2ccc(C)cc2)cc1	-1	4	-3	-1	4	2	/	/
CCOC(=O)c1ccc(NC(=O)COC)cc1	-3	7	1	-3	10	-1	/	/
CCN(Cc1ccccc1)C(=O)C1C2C=CC3(CN(Cc4ccccc4)C(=O)C13)O2 (centres undefined)	/	0	/	/	/	-1	/	/
SMILES	ABHD5-PLIN5 inh	MBD2 inh	Rin1-Abl PPI inh	Arrestin-AP2 inh	B2AR ag	UHRF1 binding	Beta2AR ag CP1	B2AR FAP counter
COc1ccc(CN(CCN2CCOCC2)C(=O)c2cc(F)ccc2C)cc1OC	/	0	/	/	/	1	/	/
CCN(CC)S(=O)(=O)c1cccc(-n2c(O)c(C=Nc3ccccc3C(=O)O)c3ccccc3c2=O)c1	-3	-5	-1	6	47*	-3	99	i
CCOc1cccc(C(=O)Nc2ccc3oc(-c4cccnc4)nc3c2)c1	2	-1	-3	16	7	3	103	i
CCc1cccc2c1NC1(CCCC1)CC2C (centres undefined)	2	2	1	10	3	0	106	i
CC(NCCC(c1ccccc1)c1ccccc1)c1ccccc1 (centres undefined)	1	4	-1	-1	25	1	84	i
CC1=C(C(=O)Nc2ccc(C(=O)N3CCN(c4ccccc4F)CC3)cc2)SCCO1	-1	-1	0	1	73*	1	21*	i
COc1ccc(NC(=O)COc2ccc(S(=O)(=O)N3CCOCC3)cc2C)cc1OC	10	2	0	-6	5	4	111	i
O=c1c2cc3cccnc3nc2ncn1CCc1c[nH]c2ccccc12	/	-8	/	/	/	-2	/	/
Cc1cc(C)c2c(N)c(-c3nnc(SCc4ccc(Cl)cc4)n3C)sc2n1	2	-3	0	-8	111*	1	21*	i
c1cncc(CNc2nc(-c3cccnc3)nc3ccccc23)c1	4	-1	2	42	-14	-2	166	i
O=C(CSc1nc2ccccc2c(=O)n1-c1ccc(F)cc1F)c1c[nH]c2ccccc12	-1	0	3	5	45*	5	112	i
O=C1ON=C(c2ccccc2)/C1=C/c1cccnc1	-8	-7	4	-5	-3	-2	100	i
Cc1ccccc1CN1CCCCC(NC(=O)Cc2cccs2)C1=O (centres undefined)	/	4	/	/	/	-3	/	/
COC(=O)[C@]12C[C@H](CC(=O)NCCC(C)C)C(=O)N(Cc3ccccc3)C1=C[C@H](C(C)C)O[C@@H]2C1CC1	/	4	/	/	/	-1	/	/
c1ccc(CNc2nc(-c3cccnc3)nc3ccccc23)cc1	6	-8	-1	35	-11	-3	174	i
